ChEMBL document CHEMBL1157686, “Synthesis, stereoelectronic characterization and antiparasitic activity of new 1-benzenesulfonyl-2-methyl-1,2,3,4-tetrahydroquinolines” (Bioorg Med Chem, 2010)

Experiments:
[1] = system: Trypanosoma cruzi; assay: Antitrypanosomal activity against Trypanosoma cruzi infected in rat L6 cells; format: functional, organism-based
Outline: (§1)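 Protocol follows an earlier published method. Compounds were tested in duplicate over 0.2–300 μM.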

[2] = system: Trypanosoma brucei rhodesiense; assay: Antitrypanosomal activity against Trypanosoma brucei rhodesiense infected in rat L6 cells; format: functional, organism-based; outline: as §1
[3] = system: L6; assay: Cytotoxicity against rat L6 cells; format: cell-based; outline: as §1
[4] = system: Plasmodium falciparum; assay: Antiplasmodial activity against chloroquine and pyrimethamine-resistant Plasmodium falciparum K1 infected in rat L6 cells; format: functional, organism-based
Outline: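 P. falciparum K1 (chloroquine- and pyrimethamine-resistant) tested in vitro following an earlier-published method. Compounds were run in duplicate over 0.2–300 μM. Values are the mean of four determinations (two per experiment, two independent experiments).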

[5] = system: Leishmania donovani; assay: Antileishmanial activity against Leishmania donovani infected in rat L6 cells; format: functional, organism-based; outline: as §1
[6] = Selectivity index, ratio of IC50 for rat L6 cells to IC50 for Trypanosoma cruzi infected in rat L6 cells; format: toxicity, cell-based; details: read-out: Ratio IC50
Outline: (§2)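 SI = IC50 in rat L6 cells / IC50 against the parasite (T. cruzi or P. falciparum K1). Both IC50s came from duplicate in vitro runs over 0.2–300 μM following an earlier-published method, each averaged from four determinations across two independent experiments.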

[7] = Ratio of compound IC50 to podophyllotoxin IC50 for rat L6 cells; format: cell-based; details: read-out: Ratio IC50
[8] = Selectivity index, ratio of IC50 for rat L6 cells to IC50 for chloroquine and pyrimethamine-resistant Plasmodium falciparum K1 infected in rat L6 cells; format: toxicity, cell-based; details: read-out: Ratio IC50; outline: as §2
[9] = system: Trypanosoma cruzi; assay: Ratio of compound IC50 to benznidazole IC50 for Trypanosoma cruzi infected in rat L6 cells; format: functional

CC1CCc2ccccc2N1S(=O)(=O)c1ccc(N)cc1 (stereo unspecified) showed an IC50 [1] of 19.7 µM, an IC50 [2] of 37.2 µM and an IC50 [3] of 35.3 µM. The IC50 [4] was > 16.6 µM, the IC50 [5] was 55.8 µM and the selectivity ratio [6] was 1.78. The selectivity ratio [7] was 590 and the selectivity ratio [8] was < 2.13.
Work on Cc1ccc(S(=O)(=O)N2c3ccccc3CCC2C)cc1 (stereo unspecified) yielded an IC50 [1] of 16.6 µM, an IC50 [2] of 44 µM and an IC50 [3] of 4.9 µM. For the same compound, the IC50 [4] was 11 µM, the IC50 [5] was 22.5 µM and the selectivity ratio [6] was 0.29. The selectivity ratio [7] was 590 and the selectivity ratio [8] was 0.44.
CC1CCc2ccccc2N1S(=O)(=O)c1ccc(Cl)cc1 (stereo unspecified) showed an IC50 [1] of 16 µM, an IC50 [2] of 43.5 µM and an IC50 [3] of 20.5 µM. For the same compound, the IC50 [4] was 8.43 µM, the IC50 [5] was 18.9 µM and the selectivity ratio [6] was 1.28. For the same compound, the selectivity ratio [7] was 590 and the selectivity ratio [8] was 2.43.
CC1CCc2ccccc2N1 (stereo unspecified) gave an IC50 [1] of 189 µM, an IC50 [2] of 87.2 µM and an IC50 [3] of 249 µM. For the same compound, the IC50 [4] was > 34 µM, the IC50 [5] was > 611 µM and the selectivity ratio [6] was 1.32. For the same compound, the selectivity ratio [8] was < 7.32.
In the case of CC1CCc2ccccc2N1S(=O)(=O)c1ccc([N+](=O)[O-])cc1 (stereo unspecified), the IC50 [1] is reported as 11.4 µM, the IC50 [2] is reported as 153 µM and the IC50 [3] is reported as 248 µM. For the same compound, the IC50 [4] was 8.31 µM, the IC50 [5] was > 271 µM and the selectivity ratio [6] was 21.7. The selectivity ratio [7] was 590, the “Ratio IC50” value [9] was 7 and the selectivity ratio [8] was 30.
Compound CC1CCc2ccccc2N1S(=O)(=O)c1ccc(Br)cc1 (stereo unspecified) has an IC50 [1] of 13.8 µM, an IC50 [2] of 40.1 µM and an IC50 [3] of 7.36 µM. For the same compound, the IC50 [4] was 6.65 µM, the IC50 [5] was 21.4 µM and the selectivity ratio [6] was 0.53. The selectivity ratio [7] was 590 and the selectivity ratio [8] was 1.1.
With CC1CCc2ccccc2N1S(=O)(=O)c1cccc([N+](=O)[O-])c1 (stereo unspecified) the IC50 [1] was 31.9 µM, the IC50 [2] was 33.1 µM and the IC50 [3] was 187 µM. It also gave an IC50 [4] of 10.3 µM, an IC50 [5] of 24.9 µM and a selectivity ratio [6] of 5.85. For the same compound, the selectivity ratio [7] was 590 and the selectivity ratio [8] was 18.1.
In the case of CC1CCc2ccccc2N1S(=O)(=O)c1ccc(F)cc1 (stereo unspecified), the IC50 [1] is reported as 224 µM, the IC50 [2] is reported as 125 µM and the IC50 [3] is reported as 67.6 µM. For the same compound, the IC50 [4] was 12.1 µM, the IC50 [5] was 167 µM and the selectivity ratio [6] was 0.3. It also gave a selectivity ratio [7] of 590 and a selectivity ratio [8] of 5.58.
Work on CCCCCCCCCCCCCCCCOP(=O)([O-])OCC[N+](C)(C)C [MILTEFOSINE] yielded an IC50 [5] of 0.25 µM.
CC(=O)Nc1ccc(S(=O)(=O)N2c3ccccc3CCC2C)cc1 (stereo unspecified) showed an IC50 [1] of 21.4 µM, an IC50 [2] of 49.8 µM and an IC50 [3] of 52 µM. The IC50 [4] was > 14.5 µM, the IC50 [5] was 50.7 µM and the selectivity ratio [6] was 2.42. The selectivity ratio [7] was 590 and the selectivity ratio [8] was < 3.58.
CC1CCc2ccccc2N1S(=O)(=O)c1ccccc1 (stereo unspecified) gave an IC50 [1] of 21.3 µM, an IC50 [2] of 52.9 µM and an IC50 [3] of 70 µM. For the same compound, the IC50 [4] was 13.2 µM, the IC50 [5] was 174 µM and the selectivity ratio [6] was 3.29. The selectivity ratio [7] was 590 and the selectivity ratio [8] was 5.28.
Compound Nc1nc(N)nc(Nc2ccc([As]3SCC(CO)S3)cc2)n1 (stereo unspecified) [MELARSOPROL] has an IC50 [2] of 0.008 µM.
Compound O=C(Cn1ccnc1[N+](=O)[O-])NCc1ccccc1 [BENZNIDAZOLE] has an IC50 [1] of 1.54 µM.
For COc1ccc(S(=O)(=O)N2c3ccccc3CCC2C)cc1 (stereo unspecified), the IC50 [1] was 15.9 µM, the IC50 [2] was 43.9 µM and the IC50 [3] was 5.99 µM. For the same compound, the IC50 [4] was 11.8 µM, the IC50 [5] was 26.7 µM and the selectivity ratio [6] was 0.37. The selectivity ratio [7] was 590 and the selectivity ratio [8] was 0.5.
